In ChEMBL document CHEMBL1799976, “Neurosteroid analogues. 15. A comparative study of the anesthetic and GABAergic actions of alphaxalone, Δ16-alphaxalone and their corresponding 17-carbonitrile analogues” (Bioorg Med Chem Lett, 2010):
The source made the active and inactive calls. The calls are words filed in the database; no cut-off is given here.

Legend:
[1] = test system: Oocyte; assay: Modulation of rat GABA-A alpha1beta2gamma2L receptor expressed in Xenopus oocytes assessed as increase of GABA-induced chloride current at 0.1 uM by two electrode voltage-clamp method relative to control; type: cell-based
Summary of the method: (§1)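 Two-electrode recording of GABA currents in Xenopus oocytes expressing rat α1β2γ2L GABA-A receptors. The control current was evoked with 2 μM GABA, then compound was co-applied at 0.1, 1 or 10 μM. Each value is the current with compound divided by the current without it, from at least four oocytes (SEM, N ≥ 4).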

[2] = test system: Oocyte; assay: Modulation of rat GABA-A alpha1beta2gamma2L receptor expressed in Xenopus oocytes assessed as increase of GABA-induced chloride current at 1 uM by two electrode voltage-clamp method relative to control; type: cell-based; summary of the method: as §1
[3] = test system: Oocyte; assay: Modulation of rat GABA-A alpha1beta2gamma2L receptor expressed in Xenopus oocytes assessed as increase of GABA-induced chloride current at 10 uM by two electrode voltage-clamp method relative to control; type: cell-based; summary of the method: as §1
[4] = test system: Oocyte; assay: Modulation of rat GABA-A alpha1beta2gamma2L receptor expressed in Xenopus oocytes assessed as increase of chloride current at 10 uM by two electrode voltage-clamp method relative to GABA; type: cell-based
Summary of the method: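 Direct gating test on oocytes expressing rat α1β2γ2L GABA-A receptors. Compound was applied alone at 10 μM with no GABA. The current is expressed as compound-only current divided by the current to 2 μM GABA, from at least four oocytes (SEM).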

[5] = test system: Xenopus laevis; assay: Anesthetic effect on prelimb-bud stage of Xenopus laevis tadpole assessed as loss of righting reflex; type: functional, organism-based
Summary of the method: (§2)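 Behavioural reflex end points in tadpoles, with 10 animals at each of five or more concentrations. The highest concentration tested was 10 μM, and "none" means no reflex was lost at that level. EC50 was taken for each reflex, with error given as standard error of the mean.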

[6] = test system: Xenopus laevis; assay: Anesthetic effect on prelimb-bud stage of Xenopus laevis tadpole assessed as loss of swimming reflex at 10 uM; type: functional, organism-based
Summary of the method: (§3)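 Swimming-reflex scoring in tadpoles at single bath concentrations of 3 μM and 10 μM. Results are reported as whether the tadpoles kept or lost the reflex at each concentration.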

[7] = Displacement of [35S]TBPS from GABA-A receptor picrotoxin binding site in rat brain cortical membranes after 2 hrs by scintillation counting; type: cell membranes, Membrane
[8] = test system: Xenopus laevis; assay: Anesthetic effect on prelimb-bud stage of Xenopus laevis tadpole assessed as loss of swimming reflex; type: functional, organism-based; summary of the method: as §2
[9] = test system: Xenopus laevis; assay: Anesthetic effect on prelimb-bud stage of Xenopus laevis tadpole assessed as loss of swimming reflex at 3 uM; type: functional, organism-based; summary of the method: as §3
[10] = test system: Oocyte; assay: Modulation of rat GABA-A alpha1beta2gamma2L receptor expressed in Xenopus oocytes assessed as increase of GABA-induced chloride current by two electrode voltage-clamp method relative to control; type: cell-based; summary of the method: as §1

Compound	fold change (FC) [1]	fold change (FC) [2]	fold change (FC) [3]	fold change (FC) [4]	EC50 [5] [nM]	Activity [6]	IC50 [7] [nM]	EC50 [8] [µM]	Activity [9]	Activity [10]
CC(=O)C1=CC[C@H]2[C@@H]3CC[C@H]4C[C@H](O)CC[C@]4(C)[C@H]3C(=O)C[C@]12C	0.94	0.97	1.87	0.08	> 10000	inactive	2220			
C[C@]12CC[C@@H](O)C[C@@H]1CC[C@@H]1[C@@H]2C(=O)C[C@]2(C)C(C#N)=CC[C@@H]12	1.49	4.07	23.8	0.21	1040	Active	361	5.48	inactive	
CC(=O)[C@H]1CC[C@H]2[C@@H]3CC[C@H]4C[C@H](O)CC[C@]4(C)[C@H]3C(=O)C[C@]12C [ALFAXALONE]	2.91	4.7	19.6	0.11	1120	Active		5.48	inactive	Dose-dependent effect
C[C@]12CC[C@@H](O)C[C@@H]1CC[C@H]1[C@@H]3CC[C@H](C#N)[C@@]3(C)CC(=O)[C@@H]12	1.12	4.59	21.1	0.14	720	Active	190	5.48	inactive	
